# Data published in ChEMBL document CHEMBL3352734, “Reniochalistatins A-E, cyclic peptides from the marine sponge Reniochalina stalagmitis” (J Nat Prod, 2014).
# Active and inactive are the calls of the source. The calls are words filed in the database; no cut-off is given here. Peptide text beside a SMILES is read from it.
# Experiments:
# Type in all cases: functional, cell-based
# MGC-803 = test: Cytotoxicity against human MGC803 cells after 72 hrs by MTS assay; details: for IC50: MGC-803, 72 h
# Summary of the method: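 Gastric MGC-803 line maintained in RPMI-1640 plus 10% FBS, 37 °C, 5% CO2. Cells seeded at 1 × 10^4/well, incubated 24 h, then given medium with varying sample concentrations for 72 h. After 2 h with MTS, absorbance taken at 490 nm (reference 690 nm).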
# HL-60 = test: (§1) Cytotoxicity against human HL60 cells after 72 hrs by MTS assay
# Summary of the method: (§2)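 HL-60 (human leukemia) grown in RPMI-1640 with 20% FBS at 37 °C, 5% CO2. Seeded at 1 × 10^4 cells/well and left 24 h, then exposed to a range of sample concentrations for 72 h. MTS added for 2 h; absorbance read at 490 nm against a 690 nm reference.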
# HepG2 = test: Cytotoxicity against human HepG2 cells after 72 hrs by MTS assay; details: for IC50: HepG2, 72 h
# Summary of the method: (§3)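 HeLa (cervical) and HepG2 (hepatoma) cells kept in high-glucose DMEM with 10% FBS, 5% CO2, 37 °C. Plated at 1 × 10^4 cells/well for 24 h, then treated with graded sample concentrations for 72 h. Viability by MTS reduction over 2 h, measured at 490 nm with 690 nm reference.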
# HeLa = test: Cytotoxicity against human HeLa cells after 72 hrs by MTS assay; summary of the method: as §3
# [1] = as §1; details: HL-60, 72 h; summary of the method: as §2
# RPMI-8226 = test: Cytotoxicity against human RPMI8226 cells after 72 hrs by MTS assay; details: RPMI-8226, 72 h
Structure (SMILES),inhibition (MGC-803),inhibition (HL-60),inhibition (HepG2),inhibition (HeLa),IC50 (MGC-803) [nM],IC50 [1] [nM],IC50 (RPMI-8226) [nM],IC50 (HepG2) [nM],IC50 (HeLa) [nM]
CC[C@H](C)[C@@H]1NC(=O)[C@H](Cc2ccccc2)NC(=O)[C@@H]2CCCN2C(=O)[C@H](Cc2ccccc2)NC(=O)[C@@H]2CCCN2C(=O)[C@@H]2CCCN2C(=O)[C@H](Cc2ccccc2)NC1=O (cyclo(FIFPPFP)),inactive,inactive,inactive,inactive,–,–,–,–,–
CC[C@H](C)[C@@H]1NC(=O)[C@@H]2CCCN2C(=O)[C@H](Cc2ccccc2)NC(=O)[C@H](Cc2ccc(O)cc2)NC(=O)[C@H]([C@@H](C)CC)NC(=O)[C@@H]2CCCN2C(=O)[C@H](Cc2ccccc2)NC1=O (cyclo(FPIFPIY)),inactive,inactive,inactive,inactive,–,–,–,–,–
CC[C@H](C)[C@@H]1NC(=O)[C@@H]2CCCN2C(=O)[C@H](CC(C)C)NC(=O)[C@@H]2CCCN2C(=O)[C@H](CC(C)C)NC(=O)[C@H](Cc2ccc(O)cc2)NC(=O)[C@H](Cc2ccccc2)NC1=O (cyclo(FYLPLPI)),inactive,inactive,inactive,inactive,–,–,–,–,–
CC[C@H](C)[C@@H]1NC(=O)[C@H](C(C)C)NC(=O)[C@@H]2CCCN2C(=O)[C@H](Cc2c[nH]c3ccccc23)NC(=O)[C@H](CC(C)C)NC(=O)[C@@H]2CCCN2C(=O)[C@H]([C@@H](C)CC)NC(=O)[C@@H]2CCCN2C1=O (cyclo(IPIPLWPV)),–,–,–,–,9700,> 20000,4900,> 20000,17300
CC[C@H](C)[C@@H]1NC(=O)[C@H](C(C)C)NC(=O)[C@H](CC(N)=O)NC(=O)[C@@H]2CCCN2C(=O)[C@H](CC(C)C)NC(=O)[C@H](CC(C)C)NC(=O)[C@@H]2CCCN2C1=O (cyclo(IPLLPNV)),inactive,inactive,inactive,inactive,–,–,–,–,–
COc1cccc2c1C(=O)c1c(O)c3c(c(O)c1C2=O)C[C@@](O)(C(=O)CO)C[C@@H]3O[C@H]1C[C@H](N)[C@H](O)[C@H](C)O1 [DOXORUBICIN],–,–,–,–,100,200,–,400,500
